KCNQ1 block: inhibitors of human KCNQ1 channel, primary screen, cell-based, thallium flux, high-throughput. Potassium voltage-gated channel subfamily KQT member 1 (Homo sapiens), P51787. CHO-K1 KCNQ1, FluxOR thallium flux fluorescence; stronger effect = higher value. B-score at 10 µM. actives 1.3% (n = 310,000);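 active = compounds whose thallium flux B-score, printed positive for inhibition, exceeds three library SD while starting fluorescence stays within three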;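 note: channel opened by potassium depolarization with thallium stimulus after 20 min compound exposure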
KCNK9 inh: KCNK9 potassium channel inhibitors, primary screen, HEK293 cells, thallium flux; Potassium channel subfamily K member 9 (Homo sapiens), Q9NPC2; FluxOR thallium flux fluorescence; stronger effect = lower value; B-score at 10 µM; actives 1.2% (n = 310,000);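 active = ratio B-score over 3 SD below the library mean, with starting fluorescence within 5 SD of its mean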;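 note: negative B-score means less thallium flux so channel inhibition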
KCNQ1 pot: potentiators or activators of KCNQ1 channel, primary screen, cell-based, thallium flux, high-throughput. CHO-K1 KCNQ1, thallium flux FluxOR fluorescence; stronger effect = higher value. Potassium voltage-gated channel subfamily KQT member 1 (Homo sapiens), P51787. B-score at 10 µM. actives 0.35% (n = 310,000);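 active = fluorescence ratio B-score, a plate-corrected score, at least three library SD, with initial intensity B-score within 5 SD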
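assay system = KCNQ1-transfected CHO-K1 cells | medium = assay buffer with matched DMSO | probe or stimulus = depolarizing K+/Tl+ stimulus, K2SO4 and Tl2SO4 each 12.5 mM in 5x stock | dosing = single dose | incubation = dye 90 min, compound 20 min, room temperature | detection = kinetic FluxOR fluorescence, 10 s baseline plus 110 s post-stimulus | evaluation = ratio B score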
KCNK3 inh: human KCNK3 channel inhibitors, primary screen, CHO cells, FluxOR thallium flux, B-score; FluxOR fluorescence; stronger effect = lower value; B-score at 10 µM; actives 0.84% (n = 340,000);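 active = B-score under library mean minus 4 SD, starting fluorescence ratio at most library mean plus 5 SD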;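 note: more negative B-score means stronger inhibition of thallium flux through KCNK3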
hERG rescue: hERG rescue from dofetilide block, primary screen, cell-based, CHO-hERG, FluxOR thallium flux, dofetilide IC70; Voltage-gated inwardly rectifying potassium channel KCNH2 (Homo sapiens), Q12809; activation (rescue from dofetilide block), less the hit threshold, % at 10 µM; dofetilide IC70 present; actives 0.51% (n = 310,000);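 active = activation above the mean of controls blocked by dofetilide plus 5 SD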;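 note: thallium influx through hERG after potassium depolarization seen as dye fluorescence rise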
Target sequence (Q12809 whole entry, looked up): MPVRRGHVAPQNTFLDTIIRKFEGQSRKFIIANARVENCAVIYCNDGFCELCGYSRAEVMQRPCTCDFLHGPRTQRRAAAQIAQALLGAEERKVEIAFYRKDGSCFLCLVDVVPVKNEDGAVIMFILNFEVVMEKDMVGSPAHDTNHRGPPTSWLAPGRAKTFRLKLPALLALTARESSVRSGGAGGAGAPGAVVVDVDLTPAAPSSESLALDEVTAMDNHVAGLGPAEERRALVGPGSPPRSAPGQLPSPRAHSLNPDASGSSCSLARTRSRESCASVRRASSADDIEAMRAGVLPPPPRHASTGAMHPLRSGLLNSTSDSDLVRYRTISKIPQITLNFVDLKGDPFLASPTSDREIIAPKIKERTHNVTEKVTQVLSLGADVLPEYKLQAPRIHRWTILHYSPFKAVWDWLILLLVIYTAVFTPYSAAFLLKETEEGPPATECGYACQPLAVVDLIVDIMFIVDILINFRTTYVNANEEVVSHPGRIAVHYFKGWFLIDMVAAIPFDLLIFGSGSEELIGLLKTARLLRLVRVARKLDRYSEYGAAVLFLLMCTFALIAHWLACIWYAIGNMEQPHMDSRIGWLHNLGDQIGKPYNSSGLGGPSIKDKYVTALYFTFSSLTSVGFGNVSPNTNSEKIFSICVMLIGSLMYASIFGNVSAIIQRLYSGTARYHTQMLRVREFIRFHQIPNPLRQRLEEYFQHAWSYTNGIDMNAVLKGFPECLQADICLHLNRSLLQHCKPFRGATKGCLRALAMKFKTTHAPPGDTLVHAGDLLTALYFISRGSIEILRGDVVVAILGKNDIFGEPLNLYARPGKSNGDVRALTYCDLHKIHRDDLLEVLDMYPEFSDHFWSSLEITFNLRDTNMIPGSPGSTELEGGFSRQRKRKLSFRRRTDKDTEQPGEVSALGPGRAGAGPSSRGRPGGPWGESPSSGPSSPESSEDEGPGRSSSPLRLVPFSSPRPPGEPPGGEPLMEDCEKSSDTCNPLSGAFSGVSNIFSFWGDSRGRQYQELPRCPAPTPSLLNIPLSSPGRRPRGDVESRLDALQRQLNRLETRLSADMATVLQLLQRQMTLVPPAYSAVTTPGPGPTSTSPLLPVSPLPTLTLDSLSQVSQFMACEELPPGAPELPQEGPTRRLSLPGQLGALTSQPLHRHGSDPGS
Kir21 inh: inhibitors of mouse Kir2.1 inward-rectifier potassium channel | actives 0.85% (n = 310,000) | Inward rectifier potassium channel 2 (Mus musculus), P35561 | HEK293-Kir2.1, FluxOR thallium flux fluorescence; stronger effect = lower value | AID 1672, 2009 | B-score at 10 µM;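 active = fluorescence ratio B-score at or below minus 3 SD of library scores, with starting-brightness B-score within 2 SD, cut at about -4.2 in these data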;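 note: channel flux triggered by added potassium and thallium sulfate stimulus; B-score of peak minus minimum fluorescence over baseline after thallium stimulus; more negative B-score means stronger Kir2.1 block with less thallium influx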
KCNQ1 inh valid: KCNQ1 potassium channel inhibitors, confirmation, cell-based, Tl flux, duplicate; shares compounds with KCNQ1 block; KCNQ1 cell line, FluxOR thallium flux fluorescence; inhibition, % at 10 µM; actives 93% (n = 1,600);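 active = primary screen active, with duplicate mean exceeding buffer control mean plus 3 SD of buffer wells, cut at about 28% in these data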
CHO Tl flux: thallium flux effects in parental CHO cells, counter-screen for KCNQ1 inhibitor project, cell-based, Tl flux | shares compounds with KCNQ1 block | parental CHO-K1, FluxOR thallium flux fluorescence ratio; stronger effect = lower value; zero means no signal rise above baseline | fluorescence ratio (Tl flux) at 10 µM | actives 21% (n = 1,600);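 active = mean of duplicate thallium-flux fluorescence ratios in parental host cells more than 5 SD below the buffer control mean, cut at about 0.38 in these data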;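 note: ratio is peak minus minimum fluorescence divided by baseline fluorescence; actives read low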
KCNQ1 ephys val: KCNQ1 channel inhibitors, confirmation, orthogonal assay, cell-based, automated electrophysiology; shares compounds with KCNQ1 block; KCNQ1-CHO cells, automated patch clamp current; calls only at 10 µM; actives 20% (n = 490); AID 624120, 2012;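 active = KCNQ1 current drop exceeding 3 SD of negative control wells, seen in both duplicate runs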;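 note: steady state current during a 2 s step from -80 to +40 mV; negative values mean current inhibition and positive values mean potentiation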
KCNQ2 spec: KCNQ2 channel inhibition, selectivity assay for KCNQ1 inhibitor project, cell-based; shares compounds with KCNQ1 block; KCNQ2 cells, FluxOR thallium flux fluorescence; inhibition, % at 10 µM; actives 71% (n = 1,600); AID 651746, 2012;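 active = mean percent inhibition of the KCNQ2 thallium signal more than 5 SD above the buffer-only control wells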;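 note: KCNQ2 expressed in CHO cells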
KCNQ1-KCNE1 inh: KCNQ1/KCNE1 channel inhibition, selectivity assay for KCNQ1 inhibitor project, CHO-K1 cells, thallium flux, FluxOR; FluxOR thallium flux fluorescence; shares compounds with KCNQ1 block; inhibition, % at 10 µM; actives 77% (n = 1,600);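 active = mean percent inhibition of duplicate wells above the buffer-only control mean plus 3 SD of those controls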
Of the large screens only hits and unclear results are named; the others gave an inactive call (follow-up assays come after a bar, where shown). Compounds with a hit are over-represented: about 3.7% of the library has one in this group of screens.

Nc1nc(NCCc2ccccc2)nc(NCc2ccccc2)c1[N+](=O)[O-]	none
Fc1ccc(NC(=S)Nc2cccc(Cl)c2)cc1	KCNQ1 block 6 | KCNQ1 inh valid 47.5 | CHO Tl flux inactive | KCNQ2 spec inactive | KCNQ1-KCNE1 inh 36.0%
O=C(c1cccc(C(=O)N(c2ccccn2)C2CCCCC2)c1)N(c1ccccn1)C1CCCCC1	none
Cc1onc(-c2ccccc2)c1C(=O)Nc1nc(-c2ccc(F)c(F)c2)cs1	KCNQ1 block 7 | KCNQ1 inh valid 103.5 | CHO Tl flux inactive | KCNQ1 ephys val inactive | KCNQ2 spec 109.0% | KCNQ1-KCNE1 inh 120.0%
CC(C)c1ccccc1OCCCN1CCCC1	none
O=C(Nc1cccc(S(=O)(=O)N2CCCCC2)c1)Nc1ccc(Cl)cc1Cl	KCNQ1 block 7 | KCNQ1 inh valid 98.5 | CHO Tl flux inactive | KCNQ1 ephys val inactive | KCNQ2 spec 96.7% | KCNQ1-KCNE1 inh 69.5%
N#C/C(=C\c1coc2ccccc2c1=O)C(N)=S	none
O=C(Nc1ccccc1)Nc1cccc(Cl)c1	KCNQ1 block 13 | KCNQ1 inh valid 86.0 | CHO Tl flux inactive | KCNQ2 spec 72.3% | KCNQ1-KCNE1 inh inactive
CCCCn1c(NC(=O)c2ccco2)c(S(=O)(=O)c2ccc(C)cc2)c2nc3ccccc3nc21	none
CC(C)Cn1c(N)c(C(=O)COC(=O)c2cc(-c3ccccc3)nc3ccccc23)c(=O)n(C)c1=O	KCNQ1 block 7 | KCNQ1 inh valid 106 | CHO Tl flux inactive | KCNQ1 ephys val inactive | KCNQ2 spec 120% | KCNQ1-KCNE1 inh 156%
O=C(NC1CC1)c1cccc(NC(=O)C2CCN(S(=O)(=O)c3cccc(C(F)(F)F)c3)CC2)c1	none (no result: KCNQ1 block, KCNK9 inh, KCNQ1 pot, hERG rescue, Kir21 inh)
Cc1ccccc1N(CC(=O)NC1CCCC1)C(=O)c1oc(C(C)(C)C)cc1C	none
Cc1ccc(Cl)cc1N1CCN(C(=O)c2cc3c(=O)[nH]c4ccccc4c3n2C)CC1	KCNQ1 block 12 | KCNQ1 inh valid 110.0 | CHO Tl flux inactive | KCNQ1 ephys val inactive | KCNQ2 spec 104.3% | KCNQ1-KCNE1 inh inactive
CCN(C[C@H]1N[C@@](CC)(C(=O)OC)[C@H]2C(=O)N(C)C(=O)[C@@H]12)C(=O)NC(C)C	none (no result: KCNQ1 block, KCNK9 inh, KCNQ1 pot, hERG rescue, Kir21 inh)
COc1cc(OC)cc(C(=O)N2CCCC(Nc3ccc(F)cc3)C2)c1 (stereo not drawn)	none
Cc1ccc(NC(=O)N(Cc2ccco2)Cc2cc3cc(C)cc(C)c3nc2Cl)cc1	none (no result: KCNK3 inh)
CC(C)(C)C(=O)COC(=O)c1cc(-c2ccncc2)nc2ccccc12	KCNQ1 block 7 | KCNQ1 inh valid 52 | CHO Tl flux inactive | KCNQ2 spec 92% | KCNQ1-KCNE1 inh 48%
C=CC[C@H](CC(=O)NCCO)C(=O)N[C@@H](COC(=O)[C@@H](CC=C)Cc1ccc(F)cc1)Cc1ccccc1	none (no result: KCNQ1 block, KCNK9 inh, KCNQ1 pot, hERG rescue, Kir21 inh)
O=C1CCc2cc(S(=O)(=O)NC3CCCCC3)ccc2N1	none (no result: KCNQ1 block, KCNK9 inh, KCNQ1 pot, hERG rescue, Kir21 inh)
Cc1ccc2[nH]c3c(NCc4ccco4)ncnc3c2c1	KCNQ1 block 9 | KCNQ1 inh valid 102.5 | CHO Tl flux inactive | KCNQ1 ephys val inactive | KCNQ2 spec 70.3% | KCNQ1-KCNE1 inh 39.0%
Cc1ccc(Cl)c2c(N=Nc3ccccc3)c(O)[nH]c12	KCNQ1 block 6 | KCNQ1 inh valid 148 | CHO Tl flux 0.29 | KCNQ2 spec inactive | KCNQ1-KCNE1 inh inactive
COc1ccc(CN2C(=O)c3ccccc3C2=O)cc1	none
Oc1ccc(-c2n[nH]c(C(F)(F)F)c2-c2ccccc2)c(O)c1	KCNQ1 block 8 | KCNQ1 inh valid 156.0 | CHO Tl flux 0.371 | KCNQ2 spec inactive | KCNQ1-KCNE1 inh 181.5%
CC(=O)OCC(=O)C1CCC2C3CC=C4CC(O)CCC4(C)C3CCC12C (stereo not drawn)	none (no result: KCNQ1 block, KCNK9 inh, KCNQ1 pot, hERG rescue, Kir21 inh)
CN(CC(=O)Nc1cccc(F)c1)C(=O)c1cn(-c2ccccc2)nc1-c1cccs1	KCNQ1 block 8 | KCNQ1 inh valid 79.0 | CHO Tl flux inactive | KCNQ2 spec 83.3% | KCNQ1-KCNE1 inh 108.5%
Cc1occc1-c1nnc(SCC(=O)N2CCOCC2)n1CCc1ccccc1	KCNQ1 block 6 | KCNQ1 inh valid 36.5 | CHO Tl flux inactive | KCNQ2 spec inactive | KCNQ1-KCNE1 inh 45.0%
CCOc1ccc(S(=O)(=O)n2cnc(C)c2)cc1	none
CCC(C(=O)OCC(=O)N(C)c1c(N)n(Cc2ccccc2)c(=O)[nH]c1=O)c1ccccc1 (stereo not drawn)	none
COc1ccccc1-c1c(C)oc2c(CN3CCN(C)CC3)c(O)ccc2c1=O	none
Cc1cc(C)c(-c2cc(NC(=O)COC(=O)c3ccc(NC(=O)CC#N)cc3)n(-c3ccccc3)n2)cc1C	KCNQ1 block 6 | KCNQ1 inh valid 156.0 | CHO Tl flux inactive | KCNQ1 ephys val inactive | KCNQ2 spec 64.0% | KCNQ1-KCNE1 inh 137.0%
Oc1ccccc1N1CCN(c2ncnc3scc(-c4ccccc4)c23)CC1	KCNQ1 block 6, KCNK9 inh -7.99 | KCNQ1 inh valid 111.5 | CHO Tl flux inactive | KCNQ1 ephys val inactive | KCNQ2 spec 91.0% | KCNQ1-KCNE1 inh 155.5%
CCCCC(=O)O[C@H]1CC[C@H]2[C@@H]3CCc4cc(O)ccc4[C@H]3CC[C@]12C	KCNQ1 block 6 | KCNQ1 inh valid 72.0 | CHO Tl flux inactive | KCNQ2 spec 63.3% | KCNQ1-KCNE1 inh 100.0%
COc1nc(NCCc2ccc(OC)c(OC)c2)nc(Nc2ccccc2)n1	none
Cc1ccc(S(=O)(=O)CCC(=O)OCC(=O)N(Cc2ccccc2)C(C)C)cc1	none
Cc1ccc(S(=O)(=O)Nc2ccccc2C=Nc2cccc(C)c2C)cc1	none

Screens from PubChem BioAssay.
